# Assay results published in ChEMBL document CHEMBL1806414, “Synthesis and anticonvulsant activity of 7-phenyl-6,7-dihydro-[1,2,4]triazolo[1,5-a]pyrimidin-5(4H)-ones and their derivatives” (Eur J Med Chem, 2011).
# The source made the active and inactive calls. The rule behind the calls is not given here.
# Tests used:
# [1] = organism: Mus musculus; assay: Protective index, ratio of TD50 for neurotoxicity in Kunming mouse to ED50 for inhibition of MES-induced seizures in Kunming mouse; type: functional
# [2] = tested on: Mus musculus; assay: Anticonvulsant activity in Kunming mouse assessed as inhibition of isoniazid-induced tonic seizures at 50 mg/kg, ip after 1 hrs; type: functional; set-up: scale not given: the % may be the effect or the level left; conditions: route intraperitoneal
# Summary of the method: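 Isoniazid given at 250 mg/kg, a dose convulsing all controls, to KunMing mice pretreated i.p. with compound or DMSO. Mice were caged individually and observed for 1 h, counting clonic seizures, tonic seizures and deaths.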
# [3] = tested on: Mus musculus; assay: Anticonvulsant activity in Kunming mouse assessed as inhibition of subcutaneous pentylenetetrazol-induced tonic seizures at 50 mg/kg, ip after 0.5 hrs; type: functional; set-up: scale not given: the % may be the effect or the level left
# [4] = tested on: Mus musculus; assay: Anticonvulsant activity in Kunming mouse assessed as inhibition of bicuculline-induced tonic seizures at 30 mg/kg, ip after 0.5 hrs; type: functional; set-up: scale not given: the % may be the effect or the level left; conditions: route intraperitoneal
# Summary of the method: (§1)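 Kunming mice (18–22 g, 10/group) received test compound i.p. in DMSO; 0.5 h later bicuculline, 5.4 mg/kg, was given s.c. within 15–45 min of preparation. Mice were isolated and observed for at least 0.5 h for clonic seizures, tonic seizures and lethality.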
# [5] = tested on: Mus musculus; assay: Anticonvulsant activity in Kunming mouse assessed as inhibition of subcutaneous pentylenetetrazol-induced clonic seizures at 50 mg/kg, ip after 0.5 hrs; type: functional; set-up: scale not given: the % may be the effect or the level left
# Summary of the method: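 Compound or vehicle (DMSO) given i.p. to KunMing mice, 10 per group, before the pentylenetetrazol challenge. Mice were held in individual cages and observed for 0.5 h. Clonic seizures, tonic seizures (hind-leg extension) and deaths were counted.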
# [6] = tested on: Mus musculus; assay: Anticonvulsant activity in Kunming mouse assessed as inhibition of thiosemicarbazide-induced clonic seizures at 30 mg/kg, ip after 2.5 hrs; type: functional; set-up: scale not given: the % may be the effect or the level left; conditions: route intraperitoneal
# Summary of the method: (§2)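 Thiosemicarbazide, 50 mg/kg i.p., was given 0.5 h after compound or DMSO to KunMing mice, 10 per group. Mice were caged individually and observed for 2.5 h for clonic and tonic seizures and deaths.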
# [7] = tested on: Mus musculus; assay: Anticonvulsant activity in Kunming mouse assessed as inhibition of 3-mercaptopropionic acid-induced clonic seizures at 30 mg/kg, ip after 0.5 hrs; type: functional; set-up: scale not given: the % may be the effect or the level left; conditions: route intraperitoneal
# Summary of the method: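 3-Mercaptopropionic acid, 60 mg/kg in saline, was injected s.c. 0.5 h after i.p. compound or DMSO in KunMing mice, 10 per group. Clonic and tonic seizures and deaths were scored.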
# [8] = tested on: Mus musculus; assay: Anticonvulsant activity in Kunming mouse assessed as protection against maximal electric shock-induced seizures at 300 mg/kg, ip measured after 0.5 hrs; type: functional, organism-based; set-up: dose 300 mg/kg
# Summary of the method: (§3)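 KunMing mice (18–22 g), compounds dissolved in DMSO, given i.p. at 30, 100 and 300 mg/kg, three mice per dose. Current applied through corneal electrodes for 0.2 s at 0.5 h and 4 h after dosing. Protection is abolition of tonic hind-leg extension, scored as protected/tested.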
# [9] = tested on: Mus musculus; assay: Neurotoxicity in Kunming mouse at 100 mg/kg, ip after 0.5 hrs; type: toxicity, organism-based; set-up: dose 100 mg/kg, route intraperitoneal; conditions: in vivo
# Summary of the method: (§4)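 Rotarod neurotoxicity in KunMing mice (18–22 g) trained on a 3.2 cm diameter rod at 10 rpm. Compounds in DMSO were given i.p. at 30, 100 and 300 mg/kg, three mice per dose, and tested at 0.5 h and 4 h after dosing.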
# [10] = tested on: Mus musculus; assay: Anticonvulsant activity in Kunming mouse assessed as protection against maximal electric shock-induced seizures at 100 mg/kg, ip measured after 0.5 hrs; type: functional, organism-based; set-up: dose 100 mg/kg; summary of the method: as §3
# [11] = tested on: Mus musculus; assay: Anticonvulsant activity in Kunming mouse assessed as protection against maximal electric shock-induced seizures at 30 mg/kg, ip measured after 4 hrs; type: functional, organism-based; set-up: dose 30 mg/kg; summary of the method: as §3
# [12] = tested on: Mus musculus; assay: Neurotoxicity in Kunming mouse at 100 mg/kg, ip after 4 hrs; type: toxicity, organism-based; set-up: dose 100 mg/kg, route intraperitoneal; conditions: in vivo; summary of the method: as §4
# [13] = Neurotoxicity in ip dosed Kunming mouse by rotarod test; type: toxicity, organism-based; conditions: in vivo
# Summary of the method: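 Phase-II rotarod test in KunMing mice trained on a 3.2 cm rod at 10 rpm, DMSO vehicle. Groups of 10 mice got graded i.p. doses until at least three points fell within 10–90% minimal neurotoxicity, giving the median toxic dose.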
# [14] = tested on: Mus musculus; assay: Anticonvulsant activity in Kunming mouse assessed as protection against maximal electric shock-induced seizures at 100 mg/kg, ip measured after 4 hrs; type: functional, organism-based; set-up: dose 100 mg/kg; summary of the method: as §3
# [15] = tested on: Mus musculus; assay: Anticonvulsant activity in Kunming mouse assessed as inhibition of thiosemicarbazide-induced tonic seizures at 30 mg/kg, ip after 2.5 hrs; type: functional; set-up: scale not given: the % may be the effect or the level left; conditions: route intraperitoneal; summary of the method: as §2
# [16] = tested on: Mus musculus; assay: Anticonvulsant activity in Kunming mouse assessed as protection against maximal electric shock-induced seizures at 30 mg/kg, ip measured after 0.5 hrs; type: functional, organism-based; set-up: dose 30 mg/kg; summary of the method: as §3
# [17] = tested on: Mus musculus; assay: Anticonvulsant activity in Kunming mouse assessed as inhibition of isoniazid-induced death at 50 mg/kg, ip after 1 hrs; type: functional; set-up: scale not given: the % may be the effect or the level left; conditions: route intraperitoneal
# [18] = tested on: Mus musculus; assay: Anticonvulsant activity in Kunming mouse assessed as inhibition of isoniazid-induced clonic seizures at 50 mg/kg, ip after 1 hrs; type: functional; set-up: scale not given: the % may be the effect or the level left; conditions: route intraperitoneal
# [19] = tested on: Mus musculus; assay: Neurotoxicity in Kunming mouse at 300 mg/kg, ip after 4 hrs; type: toxicity, organism-based; set-up: dose 300 mg/kg, route intraperitoneal; conditions: in vivo; summary of the method: as §4
# [20] = tested on: Mus musculus; assay: Anticonvulsant activity in Kunming mouse assessed as inhibition of bicuculline-induced clonic seizures at 30 mg/kg, ip after 0.5 hrs; type: functional; set-up: scale not given: the % may be the effect or the level left; conditions: route intraperitoneal
# Summary of the method: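 Bicuculline, 5.4 mg/kg s.c. and used within 15–45 min of preparation, was given 0.5 h after i.p. compound or DMSO to KunMing mice, 10 per group. Mice were isolated and observed for at least 0.5 h for clonic seizures, tonic seizures and lethality.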
# [21] = tested on: Mus musculus; assay: Anticonvulsant activity against maximal electric shock-induced seizures in ip dosed Kunming mouse assessed as median effective dose; type: functional
# Summary of the method: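 Phase-II MES test in KunMing mice (18–22 g), DMSO vehicle, corneal electrode stimulus 0.2 s. Groups of 10 mice got a range of i.p. doses until at least three points fell within 10–90% seizure protection, giving the median effective dose. Endpoint is abolition of tonic hind-leg extension.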
# [22] = tested on: Mus musculus; assay: Anticonvulsant activity in Kunming mouse assessed as protection against maximal electric shock-induced seizures at 300 mg/kg, ip measured after 4 hrs; type: functional, organism-based; set-up: dose 300 mg/kg; summary of the method: as §3
# [23] = tested on: Mus musculus; assay: Neurotoxicity in Kunming mouse at 300 mg/kg, ip after 0.5 hrs; type: toxicity, organism-based; set-up: dose 300 mg/kg, route intraperitoneal; conditions: in vivo; summary of the method: as §4
# [24] = tested on: Mus musculus; assay: Anticonvulsant activity in Kunming mouse assessed as inhibition of 3-mercaptopropionic acid-induced tonic seizures at 30 mg/kg, ip after 0.5 hrs; type: functional; set-up: scale not given: the % may be the effect or the level left; conditions: route intraperitoneal
# Summary of the method: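 Kunming mice (18–22 g, 10/group) received test compound i.p. in DMSO; 0.5 h later 3-mercaptopropionic acid, 60 mg/kg in saline, was given s.c. Mice were scored for clonic seizures, tonic seizures (hind-leg extension) and deaths.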
# [25] = tested on: Mus musculus; assay: Anticonvulsant activity in Kunming mouse assessed as inhibition of bicuculline-induced death at 30 mg/kg, ip after 0.5 hrs; type: functional; set-up: scale not given: the % may be the effect or the level left; conditions: route intraperitoneal; summary of the method: as §1
SMILES,Ratio TD50/ED50 [1],Activity [8],Activity [9],Activity [10],Activity [11],Activity [12],TD50 [13],Activity [14],Activity [16],Activity [19],ED50 [21],Activity [22],Activity [23],other results
O=C1CC(c2ccccc2Br)n2ncnc2N1 (stereo unspecified),34.8,Active,Non-toxic,Active,inactive,Non-toxic,685 mg/kg,inactive,Active,Non-toxic,19.7 mg/kg,inactive,Non-toxic,Activity [2]: 0%; Activity [3]: 0%; Activity [4]: 10%; Activity [5]: 0%; Activity [6]: 100%; Activity [7]: 100%; Activity [15]: 0%; Activity [17]: 30%; Activity [18]: 100%; Activity [20]: 100%; Activity [24]: 0%; Activity [25]: 50%
NC(=O)N1c2ccccc2C=Cc2ccccc21 [CARBAMAZEPINE],6.4,,,,,,,,,,11.8 mg/kg,,,Activity [2]: 0%; Activity [3]: 0%; Activity [4]: 0%; Activity [5]: 100%; Activity [6]: 100%; Activity [7]: 100%; Activity [15]: 0%; Activity [18]: 50%; Activity [20]: 100%; Activity [24]: 0%; Activity [25]: 20%
O=C1CC(c2ccccc2)n2ccnc2N1 (stereo unspecified),6.7,Active,Non-toxic,Active,inactive,Non-toxic,458 mg/kg,inactive,inactive,Non-toxic,68.2 mg/kg,inactive,Non-toxic,
O=C1CC(c2ccccc2Br)n2nccc2N1 (stereo unspecified),3.4,Active,,Active,inactive,Non-toxic,132 mg/kg,inactive,inactive,Non-toxic,39.4 mg/kg,inactive,Toxic,
O=C1CC(c2cccc(C(F)(F)F)c2)n2ncnc2N1 (stereo unspecified),2.9,Active,,Active,inactive,Non-toxic,158 mg/kg,inactive,inactive,Non-toxic,54.8 mg/kg,inactive,Toxic,
O=C1CC(c2ccccc2Cl)n2nccc2N1 (stereo unspecified),1.5,Active,,Active,inactive,Non-toxic,94.7 mg/kg,inactive,inactive,Non-toxic,63.4 mg/kg,inactive,Toxic,
O=C1CC(c2cccc(Br)c2)n2ncnc2N1 (stereo unspecified),7,Active,Non-toxic,Active,inactive,Non-toxic,592 mg/kg,inactive,inactive,Non-toxic,84.9 mg/kg,inactive,Non-toxic,
O=C1CC(c2ccccc2F)n2nccc2N1 (stereo unspecified),2.5,Active,,Active,inactive,Non-toxic,118 mg/kg,inactive,,Non-toxic,47.3 mg/kg,inactive,Toxic,
